≈ marks a conversion by molar mass, not a printed value.
tested on: not listed separately; assay: Efflux ratio of MIC for Escherichia coli 25922 to MIC for Escherichia coli JW5503; assay type: functional; conditions: not given
Procedure, shortened: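 Ratio of the MIC against wild-type E. coli ATCC 25922 to the MIC against the tolC deletion mutant JW5503. Both MICs were read after 24 h, n = 3. Not determined when the MIC was >50 μM for both strains.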

Row | SMILES | Ratio
1 | CC(=O)NC[C@H]1CN(c2ccc(-c3cccc(COC(=O)c4ccc(B(O)O)cc4)c3)c(F)c2)C(=O)O1 | > 16
2 | CC(=O)NC[C@H]1CN(c2ccc(-c3ccc(CN)cc3)c(F)c2)C(=O)O1 | > 8
3 | CC(=O)NC[C@H]1CN(c2ccc(-c3ccc(COC(=O)c4ccc(B(O)O)cc4)cc3)c(F)c2)C(=O)O1 | > 16
4 | CC(=O)NC[C@H]1CN(c2ccc(-c3ccc(COC(=O)c4cccc(B(O)O)c4)cc3)c(F)c2)C(=O)O1 | > 16
5 | CC(=O)NCC1CN(c2ccc(-c3ccc(COC(=O)c4ccc(B(O)O)c(F)c4)cc3)c(F)c2)C(=O)O1 (stereo unspecified) | > 4
6 | CC(=O)NC[C@H]1CN(c2ccc(-c3ccc(CO)cc3)c(F)c2)C(=O)O1 | > 32

tested on: Enterococcus faecium; assay: Antibacterial activity against vancomycin resistant Enterococcus faecium 700221 assessed as inhibition of bacterial growth measured after 24 hrs; assay type: functional; conditions: not given

Row | SMILES | MIC [µM]
7 | CC(=O)NCC1CN(c2ccc(-c3ccc(COC(=O)c4ccccc4)cc3)c(F)c2)C(=O)O1 (stereo unspecified) | 3.13 (≈ 1.45 µg/mL)
8 | CC(=O)NC[C@H]1CN(c2ccc(-c3ccc(OC(=O)c4ccc(B(O)O)cc4)cc3)c(F)c2)C(=O)O1 | > 50
9 | O=C(O)c1ccc(B(O)O)cc1 | > 50
10 | CC(=O)NC[C@H]1CN(c2ccc(-c3cccc(COC(=O)c4ccc(B(O)O)cc4)c3)c(F)c2)C(=O)O1 | 0.78 (≈ 0.395 µg/mL)
11 | CC(=O)NC[C@H]1CN(c2ccc(-c3ccc(CN)cc3)c(F)c2)C(=O)O1 | 1.56 (≈ 0.558 µg/mL)
12 | CC(=O)NC[C@H]1CN(c2ccc(-c3ccc(COC(=O)c4ccc(B(O)O)cc4)cc3)c(F)c2)C(=O)O1 | 0.39 (≈ 0.197 µg/mL)
13 | CC(=O)NC[C@H]1CN(c2ccc(-c3ccc(COC(=O)c4cccc(B(O)O)c4)cc3)c(F)c2)C(=O)O1 | > 50
14 | CC(=O)NCC1CN(c2ccc(-c3ccc(COC(=O)c4ccc(B(O)O)c(F)c4)cc3)c(F)c2)C(=O)O1 (stereo unspecified) | 1.56 (≈ 0.818 µg/mL)
15 | CC(=O)NC[C@H]1CN(c2ccc(-c3ccc(CO)cc3)c(F)c2)C(=O)O1 | 0.78 (≈ 0.28 µg/mL)

tested on: Enterococcus faecalis; assay: Antibacterial activity against Enterococcus faecalis 29212 assessed as inhibition of bacterial growth measured after 24 hrs; conditions: Enterococcus faecalis, 29212, 24 h

Row | SMILES | MIC [µM]
16 | CC(=O)NCC1CN(c2ccc(-c3ccc(COC(=O)c4ccccc4)cc3)c(F)c2)C(=O)O1 (stereo unspecified) | 3.13 (≈ 1.45 µg/mL)
17 | CC(=O)NC[C@H]1CN(c2ccc(-c3ccc(OC(=O)c4ccc(B(O)O)cc4)cc3)c(F)c2)C(=O)O1 | > 50
18 | O=C(O)c1ccc(B(O)O)cc1 | > 50
19 | CC(=O)NC[C@H]1CN(c2ccc(-c3cccc(COC(=O)c4ccc(B(O)O)cc4)c3)c(F)c2)C(=O)O1 | 0.78 (≈ 0.395 µg/mL)
20 | CC(=O)NC[C@H]1CN(c2ccc(-c3ccc(CN)cc3)c(F)c2)C(=O)O1 | 1.56 (≈ 0.558 µg/mL)
21 | CC(=O)NC[C@H]1CN(c2ccc(-c3ccc(COC(=O)c4ccc(B(O)O)cc4)cc3)c(F)c2)C(=O)O1 | 0.78 (≈ 0.395 µg/mL)
22 | CC(=O)NC[C@H]1CN(c2ccc(-c3ccc(COC(=O)c4cccc(B(O)O)c4)cc3)c(F)c2)C(=O)O1 | > 50
23 | CC(=O)NCC1CN(c2ccc(-c3ccc(COC(=O)c4ccc(B(O)O)c(F)c4)cc3)c(F)c2)C(=O)O1 (stereo unspecified) | 1.56 (≈ 0.818 µg/mL)
24 | CC(=O)NC[C@H]1CN(c2ccc(-c3ccc(CO)cc3)c(F)c2)C(=O)O1 | 0.78 (≈ 0.28 µg/mL)

tested on: Staphylococcus aureus; assay: Antibacterial activity against Methicillin resistant Staphylococcus aureus 43300 assessed as inhibition of bacterial growth measured after 24 hrs; assay type: functional; conditions: not given

Row | SMILES | MIC [µM]
25 | CC(=O)NCC1CN(c2ccc(-c3ccc(COC(=O)c4ccccc4)cc3)c(F)c2)C(=O)O1 (stereo unspecified) | 3.13 (≈ 1.45 µg/mL)
26 | CC(=O)NC[C@H]1CN(c2ccc(-c3ccc(OC(=O)c4ccc(B(O)O)cc4)cc3)c(F)c2)C(=O)O1 | > 50
27 | O=C(O)c1ccc(B(O)O)cc1 | > 50
28 | CC(=O)NC[C@H]1CN(c2ccc(-c3cccc(COC(=O)c4ccc(B(O)O)cc4)c3)c(F)c2)C(=O)O1 | 0.78 (≈ 0.395 µg/mL)
29 | CC(=O)NC[C@H]1CN(c2ccc(-c3ccc(CN)cc3)c(F)c2)C(=O)O1 | 3.13 (≈ 1.12 µg/mL)
30 | CC(=O)NC[C@H]1CN(c2ccc(-c3ccc(COC(=O)c4ccc(B(O)O)cc4)cc3)c(F)c2)C(=O)O1 | 0.78 (≈ 0.395 µg/mL)
31 | CC(=O)NC[C@H]1CN(c2ccc(-c3ccc(COC(=O)c4cccc(B(O)O)c4)cc3)c(F)c2)C(=O)O1 | 0.78 (≈ 0.395 µg/mL)
32 | CC(=O)NCC1CN(c2ccc(-c3ccc(COC(=O)c4ccc(B(O)O)c(F)c4)cc3)c(F)c2)C(=O)O1 (stereo unspecified) | 1.56 (≈ 0.818 µg/mL)
33 | CC(=O)NC[C@H]1CN(c2ccc(-c3ccc(CO)cc3)c(F)c2)C(=O)O1 | 0.78 (≈ 0.28 µg/mL)

tested on: Escherichia coli; assay: Antibacterial activity against Escherichia coli JW5503 delta tolC mutant assessed as inhibition of bacterial growth measured after 24 hrs; conditions: JW5503, 24 h

Row | SMILES | MIC [µM]
34 | CC(=O)NCC1CN(c2ccc(-c3ccc(COC(=O)c4ccccc4)cc3)c(F)c2)C(=O)O1 (stereo unspecified) | > 50
35 | CC(=O)NC[C@H]1CN(c2ccc(-c3ccc(OC(=O)c4ccc(B(O)O)cc4)cc3)c(F)c2)C(=O)O1 | > 50
36 | O=C(O)c1ccc(B(O)O)cc1 | > 50
37 | CC(=O)NC[C@H]1CN(c2ccc(-c3cccc(COC(=O)c4ccc(B(O)O)cc4)c3)c(F)c2)C(=O)O1 | 3.13 (≈ 1.58 µg/mL)
38 | CC(=O)NC[C@H]1CN(c2ccc(-c3ccc(CN)cc3)c(F)c2)C(=O)O1 | 6.25 (≈ 2.23 µg/mL)
39 | CC(=O)NC[C@H]1CN(c2ccc(-c3ccc(COC(=O)c4ccc(B(O)O)cc4)cc3)c(F)c2)C(=O)O1 | 3.13 (≈ 1.58 µg/mL)
40 | CC(=O)NC[C@H]1CN(c2ccc(-c3ccc(COC(=O)c4cccc(B(O)O)c4)cc3)c(F)c2)C(=O)O1 | 3.13 (≈ 1.58 µg/mL)
41 | CC(=O)NCC1CN(c2ccc(-c3ccc(COC(=O)c4ccc(B(O)O)c(F)c4)cc3)c(F)c2)C(=O)O1 (stereo unspecified) | 12.5 (≈ 6.55 µg/mL)
42 | CC(=O)NC[C@H]1CN(c2ccc(-c3ccc(CO)cc3)c(F)c2)C(=O)O1 | 1.56 (≈ 0.559 µg/mL)

tested on: Enterococcus faecium; assay: Antibacterial activity against Enterococcus faecium 35667 assessed as inhibition of bacterial growth measured after 24 hrs; assay type: functional; conditions: not given

Row | SMILES | MIC [µM]
43 | CC(=O)NCC1CN(c2ccc(-c3ccc(COC(=O)c4ccccc4)cc3)c(F)c2)C(=O)O1 (stereo unspecified) | 6.25 (≈ 2.89 µg/mL)
44 | CC(=O)NC[C@H]1CN(c2ccc(-c3ccc(OC(=O)c4ccc(B(O)O)cc4)cc3)c(F)c2)C(=O)O1 | > 50
45 | O=C(O)c1ccc(B(O)O)cc1 | > 50
46 | CC(=O)NC[C@H]1CN(c2ccc(-c3cccc(COC(=O)c4ccc(B(O)O)cc4)c3)c(F)c2)C(=O)O1 | 0.78 (≈ 0.395 µg/mL)
47 | CC(=O)NC[C@H]1CN(c2ccc(-c3ccc(CN)cc3)c(F)c2)C(=O)O1 | 0.78 (≈ 0.279 µg/mL)
48 | CC(=O)NC[C@H]1CN(c2ccc(-c3ccc(COC(=O)c4ccc(B(O)O)cc4)cc3)c(F)c2)C(=O)O1 | 0.78 (≈ 0.395 µg/mL)
49 | CC(=O)NC[C@H]1CN(c2ccc(-c3ccc(COC(=O)c4cccc(B(O)O)c4)cc3)c(F)c2)C(=O)O1 | > 50
50 | CC(=O)NCC1CN(c2ccc(-c3ccc(COC(=O)c4ccc(B(O)O)c(F)c4)cc3)c(F)c2)C(=O)O1 (stereo unspecified) | 1.56 (≈ 0.818 µg/mL)
51 | CC(=O)NC[C@H]1CN(c2ccc(-c3ccc(CO)cc3)c(F)c2)C(=O)O1 | 0.78 (≈ 0.28 µg/mL)

tested on: Staphylococcus aureus; assay: Antibacterial activity against Staphylococcus aureus 29213 assessed as inhibition of bacterial growth measured after 24 hrs; assay type: functional; conditions: not given

Row | SMILES | MIC [µM]
52 | CC(=O)NCC1CN(c2ccc(-c3ccc(COC(=O)c4ccccc4)cc3)c(F)c2)C(=O)O1 (stereo unspecified) | 3.13 (≈ 1.45 µg/mL)
53 | O=C(O)c1cn(C2CC2)c2cc(N3CCNCC3)c(F)cc2c1=O [CIPROFLOXACIN] | 1.5 (≈ 0.497 µg/mL)
54 | CC(=O)NC[C@H]1CN(c2ccc(-c3ccc(OC(=O)c4ccc(B(O)O)cc4)cc3)c(F)c2)C(=O)O1 | > 50
55 | O=C(O)c1ccc(B(O)O)cc1 | > 50
56 | CC(=O)NC[C@H]1CN(c2ccc(-c3cccc(COC(=O)c4ccc(B(O)O)cc4)c3)c(F)c2)C(=O)O1 | 0.78 (≈ 0.395 µg/mL)
57 | CC(=O)NC[C@H]1CN(c2ccc(-c3ccc(CN)cc3)c(F)c2)C(=O)O1 | 3.13 (≈ 1.12 µg/mL)
58 | CC(=O)NC[C@H]1CN(c2ccc(-c3ccc(COC(=O)c4ccc(B(O)O)cc4)cc3)c(F)c2)C(=O)O1 | 0.78 (≈ 0.395 µg/mL)
59 | CC(=O)NC[C@H]1CN(c2ccc(-c3ccc(COC(=O)c4cccc(B(O)O)c4)cc3)c(F)c2)C(=O)O1 | 1.56 (≈ 0.79 µg/mL)
60 | CC(=O)NCC1CN(c2ccc(-c3ccc(COC(=O)c4ccc(B(O)O)c(F)c4)cc3)c(F)c2)C(=O)O1 (stereo unspecified) | 1.56 (≈ 0.818 µg/mL)
61 | CC(=O)NC[C@H]1CN(c2ccc(-c3ccc(CO)cc3)c(F)c2)C(=O)O1 | 1.56 (≈ 0.559 µg/mL)

tested on: Enterococcus faecalis; assay: Antibacterial activity against vancomycin resistant Enterococcus faecalis 51575 assessed as inhibition of bacterial growth measured after 24 hrs; assay type: functional; conditions: not given

Row | SMILES | MIC [µM]
62 | CC(=O)NCC1CN(c2ccc(-c3ccc(COC(=O)c4ccccc4)cc3)c(F)c2)C(=O)O1 (stereo unspecified) | 3.13 (≈ 1.45 µg/mL)
63 | O=C(O)c1cn(C2CC2)c2cc(N3CCNCC3)c(F)cc2c1=O [CIPROFLOXACIN] | 3 (≈ 0.994 µg/mL)
64 | CC(=O)NC[C@H]1CN(c2ccc(-c3ccc(OC(=O)c4ccc(B(O)O)cc4)cc3)c(F)c2)C(=O)O1 | > 50
65 | O=C(O)c1ccc(B(O)O)cc1 | > 50
66 | CC(=O)NC[C@H]1CN(c2ccc(-c3cccc(COC(=O)c4ccc(B(O)O)cc4)c3)c(F)c2)C(=O)O1 | 0.39 (≈ 0.197 µg/mL)
67 | CC(=O)NC[C@H]1CN(c2ccc(-c3ccc(CN)cc3)c(F)c2)C(=O)O1 | 1.56 (≈ 0.558 µg/mL)
68 | CC(=O)NC[C@H]1CN(c2ccc(-c3ccc(COC(=O)c4ccc(B(O)O)cc4)cc3)c(F)c2)C(=O)O1 | 0.39 (≈ 0.197 µg/mL)
69 | CC(=O)NC[C@H]1CN(c2ccc(-c3ccc(COC(=O)c4cccc(B(O)O)c4)cc3)c(F)c2)C(=O)O1 | 0.78 (≈ 0.395 µg/mL)
70 | CC(=O)NCC1CN(c2ccc(-c3ccc(COC(=O)c4ccc(B(O)O)c(F)c4)cc3)c(F)c2)C(=O)O1 (stereo unspecified) | 0.78 (≈ 0.409 µg/mL)
71 | CC(=O)NC[C@H]1CN(c2ccc(-c3ccc(CO)cc3)c(F)c2)C(=O)O1 | 0.78 (≈ 0.28 µg/mL)

From ChEMBL document CHEMBL4818993, “Installation of an aryl boronic acid function into the external section of N-aryl-oxazolidinones: Synthesis and antimicrobial evaluation” (2021)
